The source made the active and inactive calls. The rule behind the calls is not given here.
Key:
Casein kinase II [1] = biological target: T1, Casein kinase II (Homo sapiens, UniProt P19784+P67870+P68400); assay: (§1) Inhibition of human CK2 assessed as residual activity by KinaseProfiler assay; format: protein-complex assay
MKN-1 [2] = assay: Cytotoxicity against human MKN1 cells assessed as cell viability at 10 uM after 24 hrs by MTT assay; format: functional, cell-based
Outline: (§2)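 Lines from Korea Cell Line Bank, kept in RPMI1640 with serum and penicillin/streptomycin at 37 °C, 5% CO2. Seeded at 1 × 10⁴ cells/well and grown 24 h, then exposed to the inhibitor for 24 h. MTT added at 4 mg/mL final for 2 h, formazan taken up in DMSO, absorbance read at 570 nm. Run in quadruplicate.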

MKN-28 [3] = assay: Cytotoxicity against human MKN28 cells assessed as cell viability at 10 uM after 24 hrs by MTT assay; format: functional, cell-based; outline: as §2
MKN-45 = assay: Cytotoxicity against human MKN45 cells assessed as cell viability at 10 uM after 24 hrs by MTT assay; format: functional, cell-based; outline: as §2
MKN-74 = assay: Cytotoxicity against human MKN74 cells assessed as cell viability at 10 uM after 24 hrs by MTT assay; format: functional, cell-based; outline: as §2
NCI-N87 = assay: Cytotoxicity against human NCI-N87 cells assessed as cell viability at 10 uM after 24 hrs by MTT assay; format: functional, cell-based; outline: as §2
SNU484 = assay: Cytotoxicity against human SNU484 cells assessed as cell viability at 10 uM after 24 hrs by MTT assay; format: functional, cell-based; outline: as §2
SNU668 = assay: Cytotoxicity against human SNU668 cells assessed as cell viability at 10 uM after 24 hrs by MTT assay; format: functional, cell-based; outline: as §2
HepG2 [4] = assay: Cytotoxicity against human HepG2 cells assessed as cell viability at 10 uM after 24 hrs by MTT assay; format: functional, cell-based
Outline: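 AGS and HepG2 kept in Modified Eagle's Medium with serum and antibiotics at 37 °C, 5% CO2. Seeded at 1 × 10⁴ cells/well and grown 24 h, then exposed for 24 h. MTT at 4 mg/mL final for 2 h, formazan dissolved in DMSO, A570. Quadruplicate.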

Hep 3B2 = assay: Cytotoxicity against human Hep3B cells assessed as cell viability at 10 uM after 24 hrs by MTT assay; format: functional, cell-based
Outline: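 Hep3B kept in Dulbecco's Modified Eagle's Medium with serum and antibiotics at 37 °C, 5% CO2. Seeded at 1 × 10⁴ cells/well and grown 24 h, then exposed for 24 h. MTT at 4 mg/mL final for 2 h, DMSO solubilisation, A570. Quadruplicate.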

SNU761 = assay: Cytotoxicity against human SNU761 cells assessed as cell viability at 10 uM after 24 hrs by MTT assay; format: functional, cell-based; outline: as §2
SNU878 = assay: Cytotoxicity against human SNU878 cells assessed as cell viability at 10 uM after 24 hrs by MTT assay; format: functional, cell-based; outline: as §2
TE-2 [5] = assay: Cytotoxicity against GFP-tagged human TE2 cells assessed as cell viability at 10 uM after 24 hrs by MTT assay; format: functional, cell-based
Outline: (§3)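 Esophageal TE2 cells stably carrying GFP or CK2α were plated at 1 × 10⁴ cells/well and grown 24 h. They were then exposed for 24 h, given MTT at 4 mg/mL final for 2 h, formazan dissolved in DMSO, absorbance at 570 nm.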

TE-2 [6] = assay: Cytotoxicity against human TE2 cells expressing CK2 assessed as cell viability at 10 uM after 24 hrs by MTT assay; format: functional, cell-based; outline: as §3
SNU739 [7] = assay: Cytotoxicity against human SNU739 cells assessed as cell viability at 10 uM after 24 hrs by MTT assay
[8] = biological target: Casein kinase II (Homo sapiens) (UniProt P67870+P68400+P19784); assay: as §1; format: protein-complex assay
Casein kinase II [9] = biological target: T1, Casein kinase II; assay: Competitive inhibition of human CK2 assessed as competitive with respect to ATP; format: protein-complex assay
AGS = assay: Induction of apoptosis in TRAIL-resistant human AGS cells assessed as cell death at 10 uM after 24 hrs and subsequently treated with TRAIL 200 ng/ml for 2 hr by Annexin-V-FLUOS staining; format: functional, cell-based
Outline: (§4)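 Cells were left untreated or pretreated with the inhibitor at 10 µM for 24 h, then exposed to TRAIL (200 ng/mL) for 2 h. They were then washed with PBS and stained with Annexin-V-FLUOS/propidium iodide for 15 min. Apoptotic cells were counted by fluorescence microscopy. Viability was assessed in parallel by MTT. Data are given as mean ± SD.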

MKN-1 [10] = assay: Induction of apoptosis in TRAIL-resistant human MKN1 cells assessed as cell death at 10 uM after 24 hrs and subsequently treated with TRAIL 200 ng/ml for 2 hr by Annexin-V-FLUOS staining; format: functional, cell-based; outline: as §4
MKN-28 [11] = assay: Induction of apoptosis in TRAIL-resistant human MKN28 cells assessed as cell death at 10 uM after 24 hrs and subsequently treated with TRAIL 200 ng/ml for 2 hr by Annexin-V-FLUOS staining; format: functional, cell-based; outline: as §4
HepG2 [12] = assay: Induction of apoptosis in TRAIL-resistant human HepG2 cells assessed as cell death at 10 uM after 24 hrs and subsequently treated with TRAIL 200 ng/ml for 2 hr by Annexin-V-FLUOS staining; format: functional, cell-based; outline: as §4
SK-HEP1 = assay: Induction of apoptosis in TRAIL-resistant human SKHEP1 cells assessed as cell death at 10 uM after 24 hrs and subsequently treated with TRAIL 200 ng/ml for 2 hr by Annexin-V-FLUOS staining; format: functional, cell-based; outline: as §4
SNU739 [13] = assay: Induction of apoptosis in TRAIL-resistant human SNU739 cells assessed as cell death at 10 uM after 24 hrs and subsequently treated with TRAIL 200 ng/ml for 2 hr by Annexin-V-FLUOS staining; format: functional, cell-based; outline: as §4
[14] = biological target: Casein kinase II subunit alpha (Homo sapiens) (UniProt P68400); assay: Inhibition of recombinant human CK2alpha assessed as inhibition of phosphorylation of GST-CS by Coomassie brilliant blue staining based autoradiography

CCOC(=O)C1=C(C)N=c2s/c(=C\c3cc(O)c(O)c(O)c3)c(=O)n2C1c1ccc(Cl)cc1 (stereo not drawn)
IC50 (Casein kinase II [1]): 8.79 µM

Brc1c(Br)c(Br)c2[nH]nnc2c1Br
Activity (MKN-1 [2]): Active
Activity (MKN-28 [3]): Active
Activity (MKN-45): Active
Activity (MKN-74): Active
Activity (NCI-N87): Active
Activity (SNU484): Active
Activity (SNU668): Active
Activity (HepG2 [4]): Active
Activity (Hep 3B2): Active
Activity (SNU761): Active
Activity (SNU878): Active
Activity (TE-2 [5]): Active
Activity (TE-2 [6]): Active
Activity (SNU739 [7]): Active

CCOC(=O)C1=C(C)N=c2s/c(=C\c3ccc(O)c(O)c3)c(=O)n2C1c1ccc(Cl)cc1 (stereo not drawn)
Activity [8]: Active
Ki (Casein kinase II [9]): 0.78 µM
Activity (MKN-1 [2]): Active
Activity (MKN-28 [3]): Active
Activity (MKN-45): Active
Activity (MKN-74): Active
Activity (NCI-N87): Active
Activity (SNU484): Active
Activity (SNU668): Active
Activity (HepG2 [4]): Active
Activity (Hep 3B2): Active
Activity (SNU761): Active
Activity (SNU878): Active
Activity (TE-2 [5]): Active
Activity (TE-2 [6]): Active
Activity (AGS): Active
Activity (MKN-1 [10]): Active
Activity (MKN-28 [11]): Active
Activity (HepG2 [12]): Active
Activity (SK-HEP1): Active
Activity (SNU739 [13]): Active
Activity (SNU739 [7]): Active
inhibition [14]: Active
